According to ChEMBL document CHEMBL1135521 (J Med Chem, 2002):

Experiments:
[1] = target: Human immunodeficiency virus type 1 protease (Human immunodeficiency virus 1, UniProt Q72874); assay: Concentration required to inhibit HIV-1 protease cleavage by 50%.
[2] = Concentration required to cause 50% death of uninfected MT-4 cells.; type: ADME, cell-based, MT4; details: human
MT4 = assay: Concentration required to inhibit syncytia formation by 50% on MT-4 cells.; type: functional, cell-based; details: Homo sapiens
How it was run: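 HIV-infected MT4 cell cultures were scored by observing the virus's fusogenic effect, that is, syncytium formation. EC50 is the concentration that halves syncytium formation, and compounds were tested up to 50 µM.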

[3] = Selectivity index, expressed as the ratio of CC50 and EC50; details: read-out: SI
How it was run: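 Ratio of CC50 to EC50 in HIV-infected MT4 cell cultures. The antiviral EC50 comes from inhibition of virus-induced syncytium formation (the fusogenic effect), scored by observing the cultures.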

SMILES: CC(C)CN(C[C@@H](O)[C@H](NC(=O)O[C@@H]1CCOC1)Sc1ccccc1)S(=O)(=O)c1ccc(N)cc1
- IC50 [1]: 1.4 µM
- CC50 [2]: > 50 µM
- EC50 (MT4): > 50 µM

SMILES: CC(C)CN(C[C@H](O)[C@H](NC(=O)O[C@@H]1CCOC1)Sc1ccccc1)S(=O)(=O)c1ccc(N)cc1
- IC50 [1]: 11.6 µM
- CC50 [2]: > 50 µM
- EC50 (MT4): > 50 µM

SMILES: CC(C)CN(C[C@H](O)[C@@H](NC(=O)O[C@@H]1CCOC1)Sc1ccccc1)S(=O)(=O)c1ccc(N)cc1
- IC50 [1]: 12.5 µM
- CC50 [2]: > 50 µM
- EC50 (MT4): > 50 µM

SMILES: CC(C)CN(C[C@@H](O)[C@@H](NC(=O)O[C@@H]1CCOC1)Sc1ccccc1)S(=O)(=O)c1ccc(N)cc1
- IC50 [1]: 16.7 µM
- CC50 [2]: > 50 µM
- EC50 (MT4): > 50 µM

SMILES: CC(C)CN(CC(O)C(NC(=O)O[C@H]1CCOC1)Sc1ccccc1)S(=O)(=O)c1ccc(N)cc1 (some centres not stated)
- CC50 [2]: > 50 µM
- selectivity ratio [3]: > 1
- EC50 (MT4): 50 µM

SMILES: CC(C)CN(C[C@@H](O)[C@H](Cc1ccccc1)NC(=O)O[C@H]1CCOC1)S(=O)(=O)c1ccc(N)cc1
- CC50 [2]: > 50 µM
- EC50 (MT4): 0.01 µM
